For one data set, the target named is Carbonic anhydrase 2 (Homo sapiens, UniProt P00918). Description: Inhibition of human recombinant carbonic anhydrase 2 expressed in Escherichia coli by stopped flow CO2 hydration assay.
The next data set has as its target Carbonic anhydrase 9 (Homo sapiens, UniProt Q16790). Description: Inhibition of human recombinant carbonic anhydrase 9 expressed in Escherichia coli by stopped flow CO2 hydration assay. In outline: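 Recombinant human CA IX produced in E. coli, used at 8.0 nM; CO2 hydration activity followed by stopped-flow. IC50 is taken from seven-concentration dose–response curves fitted by nonlinear least squares, mean of at least three determinations. Ki is derived by Cheng–Prusoff, Ki = IC50/(1 + [S]/Km), where [S] is the CO2 concentration used.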

The target of the next data set is Carbonic anhydrase 4 (Homo sapiens, UniProt P22748).
The target of data set [1] is Carbonic anhydrase 5A, mitochondrial (Homo sapiens, UniProt P35218).
The target in data set [2] is Carbonic anhydrase 5B, mitochondrial (Homo sapiens, UniProt Q9Y2D0).
In a further data set the target is Carbonic anhydrase 7 (Homo sapiens, UniProt P43166).
For another data set, the target named is Carbonic anhydrase 1 (Homo sapiens, UniProt P00915). The data set can be described thus: Inhibition of human recombinant carbonic anhydrase 1 expressed in Escherichia coli by stopped flow CO2 hydration assay.
Sequence of Carbonic anhydrase 1 (P00915 whole entry): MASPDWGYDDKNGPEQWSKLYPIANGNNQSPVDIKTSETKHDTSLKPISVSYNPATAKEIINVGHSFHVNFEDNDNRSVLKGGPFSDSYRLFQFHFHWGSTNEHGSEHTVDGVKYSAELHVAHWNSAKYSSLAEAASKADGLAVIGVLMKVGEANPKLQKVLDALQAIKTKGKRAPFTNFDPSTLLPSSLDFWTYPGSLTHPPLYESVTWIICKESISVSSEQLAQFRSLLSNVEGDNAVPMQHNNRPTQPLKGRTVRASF

Sequence of Carbonic anhydrase 4 (P22748 whole entry): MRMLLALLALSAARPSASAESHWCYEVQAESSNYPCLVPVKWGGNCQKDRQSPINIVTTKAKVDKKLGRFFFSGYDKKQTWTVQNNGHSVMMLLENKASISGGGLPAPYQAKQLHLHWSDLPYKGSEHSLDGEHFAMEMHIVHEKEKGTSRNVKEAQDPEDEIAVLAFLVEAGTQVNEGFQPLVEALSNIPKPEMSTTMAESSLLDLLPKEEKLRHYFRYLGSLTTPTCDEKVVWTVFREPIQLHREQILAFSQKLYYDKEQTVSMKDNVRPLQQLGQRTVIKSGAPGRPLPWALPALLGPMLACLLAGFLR
Sequence of Carbonic anhydrase 5A, mitochondrial (P35218 whole entry): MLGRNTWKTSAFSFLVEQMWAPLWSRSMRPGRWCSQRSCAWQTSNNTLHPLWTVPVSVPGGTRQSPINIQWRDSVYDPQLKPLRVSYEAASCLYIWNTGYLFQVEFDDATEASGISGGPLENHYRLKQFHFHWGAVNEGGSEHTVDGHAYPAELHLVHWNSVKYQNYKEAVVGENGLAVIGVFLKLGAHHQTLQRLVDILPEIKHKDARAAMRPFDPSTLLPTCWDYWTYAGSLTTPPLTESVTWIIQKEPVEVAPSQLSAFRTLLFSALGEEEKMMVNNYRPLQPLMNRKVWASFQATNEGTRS
Sequence of Carbonic anhydrase 7 (P43166 whole entry): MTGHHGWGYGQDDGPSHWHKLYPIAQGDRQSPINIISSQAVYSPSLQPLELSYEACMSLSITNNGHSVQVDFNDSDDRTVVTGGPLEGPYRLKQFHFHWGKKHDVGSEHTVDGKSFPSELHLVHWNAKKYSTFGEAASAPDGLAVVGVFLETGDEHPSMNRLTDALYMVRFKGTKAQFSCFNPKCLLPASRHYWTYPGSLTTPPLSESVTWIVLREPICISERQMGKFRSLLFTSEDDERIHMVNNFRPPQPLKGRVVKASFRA
Sequence of Carbonic anhydrase 5B, mitochondrial (Q9Y2D0 whole entry): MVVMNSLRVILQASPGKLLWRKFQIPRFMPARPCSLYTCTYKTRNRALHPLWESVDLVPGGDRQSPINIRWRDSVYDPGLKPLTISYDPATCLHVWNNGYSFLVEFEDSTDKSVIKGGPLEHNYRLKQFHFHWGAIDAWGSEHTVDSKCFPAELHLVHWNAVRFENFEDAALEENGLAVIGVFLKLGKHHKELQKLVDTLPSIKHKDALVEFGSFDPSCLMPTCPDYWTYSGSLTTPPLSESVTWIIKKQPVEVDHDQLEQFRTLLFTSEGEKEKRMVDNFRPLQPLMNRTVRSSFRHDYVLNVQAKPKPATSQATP

As to `COc1ccc(-c2cn(-c3ccc4c(c3)S(=O)(=O)NC4=O)nn2)c(C)c1`, the Ki on Carbonic anhydrase 2 is greater than 50 µM; at Carbonic anhydrase 9, 0.0957 µM.
Turning to `O=C1NS(=O)(=O)c2ccccc21` [SACCHARIN], the Ki at Carbonic anhydrase 4 amounted to 7.92 µM; in data set [1], 10.1 µM; in data set [2] it was 7.21 µM; at Carbonic anhydrase 7, 0.01 µM. In “physchem”, this molecule came in with a pKa of 1.3.
`Cc1cc(-c2cn(-c3ccc4c(c3)S(=O)(=O)NC4=O)nn2)ccc1F`: the values for the Ki at Carbonic anhydrase 1 and at Carbonic anhydrase 9 were greater than 50 µM and 0.0478 µM, respectively.
`O=C1NS(=O)(=O)c2cc(-n3cc(CO[C@@H]4O[C@H](CO)[C@@H](O)[C@H](O)[C@H]4O)nn3)ccc21`: the inhibition constant Ki at Carbonic anhydrase 1 was greater than 50 µM; on Carbonic anhydrase 2, greater than 50 µM; on Carbonic anhydrase 9 it was 0.0495 µM.
For the molecule `Cc1cccc(-c2cn(-c3ccc4c(c3)S(=O)(=O)NC4=O)nn2)c1`, the Ki on Carbonic anhydrase 1 is greater than 50 µM; at Carbonic anhydrase 9 it was 0.0897 µM.
`[N-]=[N+]=Nc1ccc2c(c1)S(=O)(=O)NC2=O`: the Ki at Carbonic anhydrase 9 was found to be 0.466 µM.
In the case of `COc1ccc(-c2cn(-c3ccc4c(c3)S(=O)(=O)NC4=O)nn2)cc1`, the Ki at Carbonic anhydrase 2 is greater than 50 µM; on Carbonic anhydrase 9 it was 0.341 µM.
As for `O=C1NS(=O)(=O)c2cc([N+](=O)[O-])ccc21`, the Ki on Carbonic anhydrase 1 and at Carbonic anhydrase 2 was greater than 50 µM throughout.
For the molecule `Nc1ccc2c(c1)S(=O)(=O)NC2=O`, the inhibitory constant (Ki) at Carbonic anhydrase 1 was greater than 50 µM; on Carbonic anhydrase 2 it was greater than 50 µM; on Carbonic anhydrase 9, 0.61 µM.
Take `O=C1NS(=O)(=O)c2cc(-n3cc(-c4ccccc4C(F)(F)F)nn3)ccc21`: the inhibitory constant (Ki) was greater than 50 µM on Carbonic anhydrase 2 and 0.443 µM on Carbonic anhydrase 9.
Consider `O=C1NS(=O)(=O)c2cc(-n3cc(-c4ccccc4)nn3)ccc21`, for which the inhibition constant (Ki) on Carbonic anhydrase 1 was greater than 50 µM; on Carbonic anhydrase 9, 0.484 µM.

Broadly, the Ki is the dissociation constant of the complex between target and ligand, obtained from inhibition or displacement. As usually defined, the pKa is the pH at which an ionisable group is half protonated. A high value points to a weaker acid or stronger base.

The record behind these values is ChEMBL document CHEMBL3232792, “Cyclic secondary sulfonamides: unusually good inhibitors of cancer-related carbonic anhydrase enzymes” (J Med Chem, 2014).
